The values that follow come from ChEMBL document CHEMBL1641399, “Phytochemical investigations of Stemona curtisii and synthetic studies on stemocurtisine alkaloids” (2010).

In brackets after ≈: the same amount, converted by molar mass.

For assay [1], the system named is Staphylococcus aureus. Put plainly: Antimicrobial activity against methicillin-resistant Staphylococcus aureus. It counts as functional. In short, it runs like this: (§1)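 Antibacterial MIC determination in µg/mL against a bacterial panel that includes Streptococcus pyogenes, with gentamicin as positive control; otherwise run by a literature procedure.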
In assay [2] the test system is Candida albicans. Put plainly: Antimicrobial activity against Candida albicans. The assay is classed as functional. In short, it runs like this: (§2)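 Antifungal test read as MIC (µg/mL), following a previously published procedure, with amphotericin B run as positive control.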
For assay [3], the system named is Escherichia coli. The experiment in a line: Antimicrobial activity against Escherichia coli. The assay is classed as functional.
The subject of assay [4] is Klebsiella pneumoniae. The experiment in a line: Antimicrobial activity against Klebsiella pneumoniae. The assay is classed as functional.
Assay [5] has as its system Staphylococcus aureus. Put plainly: Antimicrobial activity against Staphylococcus aureus. It counts as functional. In outline:
as §1

Assay [6] relates to Cryptococcus neoformans. Put plainly: Antimicrobial activity against Cryptococcus neoformans. It counts as functional. In outline: as §2
Assay [7] concerns Streptococcus pyogenes. Put plainly: Antimicrobial activity against Streptococcus pyogenes. The assay is classed as functional. In outline: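 Antibacterial test read as MIC (µg/mL), following a previously published procedure, with gentamicin run as positive control.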
The target in assay [8] is Acetylcholinesterase (Homo sapiens) (UniProt P22303).
Acetylcholinesterase (Homo sapiens), sequence (P22303 whole entry): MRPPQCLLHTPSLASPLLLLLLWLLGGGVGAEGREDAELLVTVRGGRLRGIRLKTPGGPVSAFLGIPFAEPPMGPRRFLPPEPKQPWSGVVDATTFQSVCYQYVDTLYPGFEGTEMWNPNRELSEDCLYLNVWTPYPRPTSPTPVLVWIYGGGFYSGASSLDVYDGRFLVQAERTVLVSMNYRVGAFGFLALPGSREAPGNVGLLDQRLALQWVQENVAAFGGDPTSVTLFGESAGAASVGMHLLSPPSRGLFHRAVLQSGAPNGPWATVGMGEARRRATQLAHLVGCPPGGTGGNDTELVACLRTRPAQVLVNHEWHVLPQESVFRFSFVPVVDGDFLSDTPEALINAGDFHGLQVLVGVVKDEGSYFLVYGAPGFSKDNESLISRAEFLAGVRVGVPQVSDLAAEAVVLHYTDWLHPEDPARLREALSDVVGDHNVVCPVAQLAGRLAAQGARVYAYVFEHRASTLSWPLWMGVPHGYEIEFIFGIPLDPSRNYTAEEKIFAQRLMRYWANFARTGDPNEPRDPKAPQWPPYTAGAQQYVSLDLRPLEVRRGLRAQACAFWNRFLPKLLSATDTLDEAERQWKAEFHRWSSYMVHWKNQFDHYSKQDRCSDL

Turning to `COc1cc(-c2cc3c(O)cccc3o2)c(C)c(OC)c1C` [STEMOFURAN J], the MIC in assay [1], in assay [2], in assay [3], in assay [4], in assay [5] and in assay [6] was 250 µg/mL (≈ 838 µM) in each case. Also, the MIC in assay [7] came out at 250 µg/mL (≈ 838 µM).

Take `C[C@@H]1[C@H](O)[C@@H](C)/C=C/C=C/C=C/C=C/C=C/C=C/C=C/[C@H](O[C@@H]2O[C@H](C)[C@@H](O)[C@H](N)[C@@H]2O)C[C@@H]2O[C@](O)(C[C@@H](O)C[C@@H](O)[C@H](O)CC[C@@H](O)C[C@@H](O)CC(=O)O[C@H]1C)C[C@H](O)[C@H]2C(=O)O` [AMPHOTERICIN B]: the MIC in assay [1], in assay [2], in assay [3], in assay [4], in assay [5] and in assay [6] was 250 µg/mL (≈ 271 µM) each time. Also, the MIC in assay [7] came out at 250 µg/mL (≈ 271 µM).

As for `COc1c(C)c(O)c(C)c(-c2cc3ccccc3o2)c1C` [STEMOFURAN K], the MIC in assay [1], in assay [2], in assay [3], in assay [4], in assay [5] and in assay [6] was 250 µg/mL (≈ 885 µM) throughout. Moreover, in assay [7], the MIC was 250 µg/mL (≈ 885 µM).

With GENTAMICIN, the MIC in assay [1], in assay [2], in assay [3], in assay [4], in assay [5] and in assay [6] was 250 µg/mL in each case. The MIC in assay [7] was determined as 250 µg/mL.

Turning to `COc1c(C)c(O)c(C)c(-c2cc3c(O)cccc3o2)c1C` [STEMOFURAN F], the MIC in assay [1], in assay [2], in assay [3], in assay [4], in assay [5] and in assay [6] was 250 µg/mL (≈ 838 µM) in each case. The molecule further came in with an MIC in assay [7] of 250 µg/mL (≈ 838 µM).

In assay [8], `CC[C@H](O)[C@@H]1CC[C@@H]2O[C@@]34CCC[N+]1([O-])[C@@H]2[C@H]3[C@H](C)/C(=C1/OC(=O)C(C)=C1OC)O4` (some centres undefined) gave an MIC of 100 ng.

As for `COc1cc(-c2cc3c(O)cccc3o2)c(C)c(O)c1C` [STEMOFURAN E], the MIC in assay [1], in assay [2], in assay [3], in assay [4], in assay [5] and in assay [6] was 250 µg/mL (≈ 879 µM) each time. The molecule also had an MIC in assay [7] of 250 µg/mL (≈ 879 µM).

On to `CC/C=C/C12C3CC4C5[C@@H](C)/C(=C6/OC(=O)C(C)=C6OC)O[C@]5(O3)C1CCN42` (some centres undefined), for which, in assay [8], the MIC amounted to 5 ng.
